From ChEMBL document CHEMBL1147918, “Novel 5-substituted 1-pyrazolol analogues of ibotenic acid: synthesis and pharmacology at glutamate receptors” (Bioorg Med Chem, 2007) come the findings set out here.

Assay [1] concerns the target Metabotropic glutamate receptor 4 (Rattus norvegicus, UniProt P31423). The experiment in a line: Agonist activity at rat mGluR4 receptor expressed in CHO cells assessed as effect on intracellular cAMP level. The format is functional, cell-based. A digest of the protocol: (§1)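 Means of at least three independent experiments, expressed as pEC50 or pKi ± SEM.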
For assay [2], the target named is T1, Metabotropic glutamate receptor 1 (Rattus norvegicus, UniProt P23385). Nature of the assay: Agonist activity at rat mGluR1a receptor expressed in CHO cells assessed as effect on intracellular calcium level. Type of assay: functional, cell-based. In short, it runs like this: as §1
T1 sequence (P23385 whole entry): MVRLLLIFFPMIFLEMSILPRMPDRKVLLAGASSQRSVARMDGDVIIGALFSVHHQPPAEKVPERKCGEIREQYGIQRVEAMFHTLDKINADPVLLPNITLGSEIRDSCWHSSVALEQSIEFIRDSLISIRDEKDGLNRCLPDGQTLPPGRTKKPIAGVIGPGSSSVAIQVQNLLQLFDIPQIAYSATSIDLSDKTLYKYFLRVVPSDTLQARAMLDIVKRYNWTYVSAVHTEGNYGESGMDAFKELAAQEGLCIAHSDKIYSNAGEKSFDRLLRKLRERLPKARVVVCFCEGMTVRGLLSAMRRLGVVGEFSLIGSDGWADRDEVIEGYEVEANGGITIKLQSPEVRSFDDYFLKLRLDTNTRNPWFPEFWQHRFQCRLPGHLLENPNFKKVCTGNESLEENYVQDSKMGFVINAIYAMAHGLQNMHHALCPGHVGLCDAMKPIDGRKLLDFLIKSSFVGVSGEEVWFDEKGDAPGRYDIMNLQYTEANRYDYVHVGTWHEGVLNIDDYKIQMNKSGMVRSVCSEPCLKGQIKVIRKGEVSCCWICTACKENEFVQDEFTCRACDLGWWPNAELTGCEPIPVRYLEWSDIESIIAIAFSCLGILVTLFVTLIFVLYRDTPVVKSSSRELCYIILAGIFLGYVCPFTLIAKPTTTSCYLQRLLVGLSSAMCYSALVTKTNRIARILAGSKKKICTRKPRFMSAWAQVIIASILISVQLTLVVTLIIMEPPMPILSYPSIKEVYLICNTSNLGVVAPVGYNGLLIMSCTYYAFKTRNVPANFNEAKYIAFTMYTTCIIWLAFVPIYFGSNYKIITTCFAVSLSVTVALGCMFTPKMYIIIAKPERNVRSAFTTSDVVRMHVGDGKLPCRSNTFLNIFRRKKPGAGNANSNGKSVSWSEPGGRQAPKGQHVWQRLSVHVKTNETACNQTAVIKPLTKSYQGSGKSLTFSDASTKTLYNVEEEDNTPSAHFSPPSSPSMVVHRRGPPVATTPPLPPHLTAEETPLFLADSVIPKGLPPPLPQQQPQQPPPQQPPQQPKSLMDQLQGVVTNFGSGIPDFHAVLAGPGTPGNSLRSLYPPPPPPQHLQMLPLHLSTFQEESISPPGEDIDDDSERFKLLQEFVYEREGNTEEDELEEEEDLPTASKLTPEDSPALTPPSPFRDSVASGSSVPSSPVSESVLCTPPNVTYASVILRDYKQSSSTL
Assay [3] in a line: Displacement of [3H]AMPA from AMPA receptor in rat cortical membrane. Type of assay: cell membranes. In short, it runs like this: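 Rat brain membranes prepared per Ransom and Stec; native AMPA receptor affinity measured with 5 nM [3H]AMPA. Means of at least three to four independent experiments; values as pIC50 or pKi ± SEM.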
On the technique in general: In a radioligand displacement assay an active substance lowers the binding of a labelled ligand.

The nature of assay [4]: Displacement of [3H]KA from KA receptor in rat cortical membrane. Type of assay: cell membranes. In short, it runs like this:
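Native kainate receptor binding on rat brain membranes (Ransom and Stec preparation) using 5 nM [3H]KA. Means of at least three to four independent experiments, reported as pIC50 or pKi ± SEM.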

The target in another assay is Glutamate NMDA receptor. The experiment in a line: Displacement of [3H]CGP39653 from NMDA receptor in rat cortical membrane. Type of assay: cell membranes. In short, it runs like this: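 NMDA receptor affinity on rat brain membranes prepared per Ransom and Stec, radioligand 2 nM [3H]CGP39653. Means of at least three to four independent experiments; pIC50 or pKi ± SEM.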

Assay [5] deals with T2, Metabotropic glutamate receptor 2 (Rattus norvegicus, UniProt P31421). Nature of the assay: (§2) Agonist activity at rat mGluR2 receptor expressed in CHO cells assessed as effect on intracellular cAMP level. Type of assay: functional, cell-based. A digest of the protocol: as §1
T2 sequence (P31421 whole entry): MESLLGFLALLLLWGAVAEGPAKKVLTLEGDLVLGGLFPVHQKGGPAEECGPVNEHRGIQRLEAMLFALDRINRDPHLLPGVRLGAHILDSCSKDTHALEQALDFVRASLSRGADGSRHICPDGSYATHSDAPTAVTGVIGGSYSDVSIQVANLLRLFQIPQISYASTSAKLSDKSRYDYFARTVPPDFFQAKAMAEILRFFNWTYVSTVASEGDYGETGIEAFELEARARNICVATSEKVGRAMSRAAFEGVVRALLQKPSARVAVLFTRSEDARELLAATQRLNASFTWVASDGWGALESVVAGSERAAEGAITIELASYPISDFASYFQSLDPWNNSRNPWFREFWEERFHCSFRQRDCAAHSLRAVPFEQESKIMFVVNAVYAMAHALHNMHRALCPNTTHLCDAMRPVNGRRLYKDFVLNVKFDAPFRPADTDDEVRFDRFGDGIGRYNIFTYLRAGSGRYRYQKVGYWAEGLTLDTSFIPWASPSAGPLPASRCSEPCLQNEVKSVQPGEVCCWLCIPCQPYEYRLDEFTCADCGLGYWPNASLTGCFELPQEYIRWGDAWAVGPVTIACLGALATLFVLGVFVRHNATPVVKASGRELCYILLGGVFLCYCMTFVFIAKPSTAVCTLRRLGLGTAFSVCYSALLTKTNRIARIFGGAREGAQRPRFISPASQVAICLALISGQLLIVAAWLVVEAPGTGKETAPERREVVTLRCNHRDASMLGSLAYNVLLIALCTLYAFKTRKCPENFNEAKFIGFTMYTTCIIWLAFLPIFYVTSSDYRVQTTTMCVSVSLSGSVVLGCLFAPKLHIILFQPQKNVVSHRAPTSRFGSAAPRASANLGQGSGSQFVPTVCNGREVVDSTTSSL
In general terms: Changes in cAMP serve as a functional read-out for many G protein-coupled receptors.

Assay [6] concerns the target T2, Metabotropic glutamate receptor 2. Nature of the assay: Antagonist activity at rat mGluR2 receptor expressed in CHO cells assessed as effect on intracellular cAMP level. Type of assay: functional, cell-based. A digest of the protocol:
as §1

The target in assay [7] is T1, Metabotropic glutamate receptor 1. Nature of the assay: Antagonist activity at rat mGluR1a receptor expressed in CHO cells assessed as effect on intracellular calcium level. The format is functional, cell-based. A digest of the protocol:
as §1

Assay [8] addresses Metabotropic glutamate receptor 2 (Rattus norvegicus) (UniProt P31421). Described as §2. Type of assay: functional, cell-based. In short, it runs like this: as §1

Structures are written as SMILES.

Metabotropic glutamate receptor 4, sequence (P31423 whole entry): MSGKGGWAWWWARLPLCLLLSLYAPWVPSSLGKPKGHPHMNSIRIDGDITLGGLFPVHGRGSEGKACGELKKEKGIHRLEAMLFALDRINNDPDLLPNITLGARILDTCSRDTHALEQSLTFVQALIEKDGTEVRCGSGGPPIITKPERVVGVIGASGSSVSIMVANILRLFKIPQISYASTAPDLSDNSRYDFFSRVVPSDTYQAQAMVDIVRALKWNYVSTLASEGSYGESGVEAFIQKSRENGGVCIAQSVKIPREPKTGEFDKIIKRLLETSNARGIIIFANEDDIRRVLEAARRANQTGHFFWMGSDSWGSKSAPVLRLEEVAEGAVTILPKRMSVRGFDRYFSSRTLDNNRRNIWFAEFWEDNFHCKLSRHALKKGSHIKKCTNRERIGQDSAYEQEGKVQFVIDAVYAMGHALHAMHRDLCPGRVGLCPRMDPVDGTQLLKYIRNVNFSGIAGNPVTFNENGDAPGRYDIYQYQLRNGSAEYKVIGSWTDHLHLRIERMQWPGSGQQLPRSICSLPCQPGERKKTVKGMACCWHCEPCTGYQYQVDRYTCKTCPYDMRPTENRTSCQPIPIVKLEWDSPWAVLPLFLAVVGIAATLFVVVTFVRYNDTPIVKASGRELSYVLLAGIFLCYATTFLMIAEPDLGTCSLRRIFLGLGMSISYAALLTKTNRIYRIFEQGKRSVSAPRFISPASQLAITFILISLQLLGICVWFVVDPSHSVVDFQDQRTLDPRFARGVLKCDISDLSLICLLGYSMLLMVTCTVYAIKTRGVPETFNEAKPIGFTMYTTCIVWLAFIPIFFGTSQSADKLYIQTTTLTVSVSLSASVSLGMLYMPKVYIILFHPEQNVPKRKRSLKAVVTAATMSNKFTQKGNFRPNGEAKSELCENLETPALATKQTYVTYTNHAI
Metabotropic glutamate receptor 2 (Rattus norvegicus), sequence (P31421 19-872 limits assumed): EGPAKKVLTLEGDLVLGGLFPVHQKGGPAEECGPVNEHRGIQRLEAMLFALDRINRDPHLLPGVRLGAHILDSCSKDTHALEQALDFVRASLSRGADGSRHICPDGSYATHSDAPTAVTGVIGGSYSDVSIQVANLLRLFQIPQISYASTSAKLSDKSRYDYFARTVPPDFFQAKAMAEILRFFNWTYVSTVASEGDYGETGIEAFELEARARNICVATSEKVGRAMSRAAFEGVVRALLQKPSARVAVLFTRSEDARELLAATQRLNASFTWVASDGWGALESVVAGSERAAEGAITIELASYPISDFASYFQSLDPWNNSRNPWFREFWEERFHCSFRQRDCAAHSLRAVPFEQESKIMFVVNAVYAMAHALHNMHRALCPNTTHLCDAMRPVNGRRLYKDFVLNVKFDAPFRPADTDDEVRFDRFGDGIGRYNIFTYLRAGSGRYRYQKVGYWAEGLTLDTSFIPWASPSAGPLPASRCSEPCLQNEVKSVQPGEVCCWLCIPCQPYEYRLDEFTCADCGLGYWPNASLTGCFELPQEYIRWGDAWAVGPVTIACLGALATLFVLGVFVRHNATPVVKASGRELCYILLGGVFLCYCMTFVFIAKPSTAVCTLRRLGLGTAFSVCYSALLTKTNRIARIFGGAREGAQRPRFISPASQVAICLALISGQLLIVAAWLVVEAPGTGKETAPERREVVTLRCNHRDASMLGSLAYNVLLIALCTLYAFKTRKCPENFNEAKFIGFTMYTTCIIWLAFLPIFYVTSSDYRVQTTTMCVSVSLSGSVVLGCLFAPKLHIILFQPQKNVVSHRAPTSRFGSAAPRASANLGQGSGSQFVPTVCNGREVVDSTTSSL

As to `CCCCc1c(C(N)C(=O)O)cnn1O` (racemic), the EC50 in [1], in assay [2] and in assay [5] (read-out: EC50) was more than 1000 µM throughout. Moreover, the IC50 in [3] and in assay [4] was more than 100 µM in each case. For the same compound, the Ki – broadly, the equilibrium dissociation constant of an inhibitor or competing ligand from its target – at Glutamate NMDA receptor is more than 100 µM.
As for `CCCc1c(C(N)C(=O)O)cnn1O` (racemic), the EC50 (commonly the concentration needed to bring the measured effect to its halfway point) was more than 1000 µM in assay [1], more than 1000 µM in assay [2], 72 µM in assay [5] (read-out: EC50) and 67.6 µM in assay [5] (read-out: Log EC50 (converted)). The IC50 in assay [3] and in [4] was more than 100 µM in each case. Further, on Glutamate NMDA receptor, the inhibitory constant (Ki) is more than 100 µM.
As for `NC(C(=O)O)c1cnn(O)c1CCCc1ccccc1` (racemic), in assay [1], the EC50 was more than 1000 µM. Moreover, the Ki was 67 µM in assay [6], 260 µM in assay [7] (read-out: Ki) and 54 µM at Glutamate NMDA receptor. For the same compound, the IC50 in assay [3] and in [4] was more than 100 µM throughout.
`NC(C(=O)O)c1cnn(O)c1CCc1ccccc1` (racemic): the 50% effective concentration (EC50) in assay [1] and in [5] (read-out: EC50) was more than 1000 µM each time. Further, the Ki was 230 µM in [7] (read-out: Ki), 195 µM in assay [7] (read-out: Log Ki (converted)) and more than 100 µM on Glutamate NMDA receptor. Moreover, the IC50 in assay [3] and in assay [4] was more than 100 µM each time.
For `CCc1c(C(N)C(=O)O)cnn1O` (racemic), the EC50 was more than 1000 µM in [1], more than 1000 µM in assay [2] and 57 µM in [5] (read-out: EC50). Also, the IC50 in [3] and in assay [4] was more than 100 µM in each case. The Ki on Glutamate NMDA receptor was found to be 32 µM.
On to `CCCCCc1c(C(N)C(=O)O)cnn1O` (racemic), for which the 50% effective concentration (EC50) in assay [1], in [2] and in assay [5] (read-out: EC50) was more than 1000 µM each time. Moreover, the IC50 in assay [3] and in [4] was more than 100 µM in each case. This compound came in with a Ki on Glutamate NMDA receptor of more than 100 µM.
`NC(C(=O)O)c1cnn(O)c1-c1ccccc1` (racemic): the EC50 in assay [1] and in assay [2] was more than 1000 µM in each case. The Ki in assay [6] was 180 µM; at Glutamate NMDA receptor, more than 100 µM. The IC50 in assay [3] and in [4] was more than 100 µM in each case.
With `NC(C(=O)O)c1cnn(O)c1Br` (racemic), the EC50 was more than 1000 µM in [1], more than 1000 µM in assay [2], 170 µM in assay [5] (read-out: EC50) and 151 µM in assay [5] (read-out: Log EC50 (converted)). Besides, the IC50 in assay [3] and in assay [4] was more than 100 µM throughout. This compound gave a Ki on Glutamate NMDA receptor of 25 µM. The Activity in assay [8] was determined as 43%.
For the compound `NC(C(=O)O)c1cnn(O)c1CC1CCCCC1` (racemic), the concentration for a half-maximal effect (EC50) in [1] and in assay [2] was more than 1000 µM throughout. For the same compound, the figures for the Ki (in assay [6]; on Glutamate NMDA receptor) were 32 µM and more than 100 µM, respectively. The IC50 in assay [3] and in [4] was more than 100 µM each time.
As to `NC(C(=O)O)c1cnn(O)c1Cc1ccccc1` (racemic), the EC50 in [1] and in [2] was more than 1000 µM each time. In addition, the values for the Ki (in assay [6]; at Glutamate NMDA receptor) were 120 µM and 67 µM, respectively. In addition, the IC50 in assay [3] and in assay [4] was more than 100 µM throughout.
On to `NC(C(=O)O)c1cnn(O)c1C(c1ccccc1)c1ccccc1` (racemic), for which the EC50 in [1], in assay [2] and in [5] (read-out: EC50) was more than 1000 µM in each case. The values for the IC50 in assay [3] and in assay [4] were more than 100 µM and 47 µM, respectively. Further, the “Log IC50” value in assay [4] is given as -4.33. This compound also gave a Ki at Glutamate NMDA receptor of more than 100 µM.
As for `NC(C(=O)O)c1cnn(O)c1CC1CC1` (racemic), the EC50 in assay [1], in assay [2] and in assay [5] (read-out: EC50) was more than 1000 µM each time. Further, the IC50 in assay [3] and in [4] was more than 100 µM in each case. Also, the Ki on Glutamate NMDA receptor came out at 35 µM. The “Log Ki” value on Glutamate NMDA receptor was -4.47.
